Data published in BindingDB's records for doi:10.1021/jm030913e (Ucb Pharma, 2004).

Biological target: Synaptic vesicle glycoprotein 2A (Rattus norvegicus, UniProt Q02563)
Assay: In vitro inhibitory activity against [3H](2S)-2-[4-(3-azidophenyl)-2-oxopyrrolidin-1-yl]butanamide binding to levetiracetam binding site
Method in brief: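 Rat cerebral cortex membranes (male Sprague-Dawley, 200–250 g), homogenised in Tris-HCl/sucrose at 4 °C, washed, preincubated 15 min at 37 °C. Binding: 4 °C for 120 min in 50 mmol/L Tris-HCl pH 7.4 with 2 mmol/L MgCl2, 1–2 × 10^-9 mol/L tritiated azidophenyl radioligand, rising test concentrations. Nonspecific binding with 10^-3 mol/L levetiracetam. Rapid filtration, scintillation counting. pIC50 is the mean of two independent determinations.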

Sequence of Synaptic vesicle glycoprotein 2A (Q02563 whole entry): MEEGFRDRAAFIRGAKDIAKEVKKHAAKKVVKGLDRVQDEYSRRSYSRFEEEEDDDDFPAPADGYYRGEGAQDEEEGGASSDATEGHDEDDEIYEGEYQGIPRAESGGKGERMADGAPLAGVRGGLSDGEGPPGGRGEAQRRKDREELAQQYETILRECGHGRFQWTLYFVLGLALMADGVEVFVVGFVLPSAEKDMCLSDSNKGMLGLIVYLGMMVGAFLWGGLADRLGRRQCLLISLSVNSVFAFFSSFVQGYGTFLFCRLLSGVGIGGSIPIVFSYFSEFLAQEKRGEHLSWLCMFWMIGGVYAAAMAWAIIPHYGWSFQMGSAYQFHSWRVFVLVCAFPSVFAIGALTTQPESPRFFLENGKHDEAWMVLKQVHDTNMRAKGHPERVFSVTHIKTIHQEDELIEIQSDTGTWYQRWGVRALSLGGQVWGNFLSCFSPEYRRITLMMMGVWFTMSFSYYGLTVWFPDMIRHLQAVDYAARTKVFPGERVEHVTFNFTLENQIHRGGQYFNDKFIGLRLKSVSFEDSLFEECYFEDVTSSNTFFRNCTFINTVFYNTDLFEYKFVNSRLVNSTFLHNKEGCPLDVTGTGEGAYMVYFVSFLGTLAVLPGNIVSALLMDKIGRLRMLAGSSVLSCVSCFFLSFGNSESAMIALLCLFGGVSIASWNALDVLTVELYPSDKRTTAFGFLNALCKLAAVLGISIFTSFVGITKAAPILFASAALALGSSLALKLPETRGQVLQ

Row | SMILES | IC50 [nM]
1 | CCC[C@H](C(N)=O)N1CCCC1=O | 999000
2 | CCC(C(N)=O)N1C(=O)CCC1(C)C (stereo unspecified) | 63000
3 | CC[C@@H](C(N)=O)N1C[C@H](CO[N+](=O)[O-])CC1=O | 100
4 | CC[C@@H](C(N)=O)N1C[C@H](CCl)CC1=O | 199
5 | CCC(C(N)=O)N1CC(C(C)C)CC1=O (stereo unspecified) | 3980
6 | CCC[C@@H]1CC(=O)N([C@@H](CC)C(N)=O)C1 [UCB-34714] | 100
7 | CC[C@@H](C(=O)NC)N1CCCC1=O | 12500
8 | CCCCCCCN(C(=O)Cc1ccc(OC)cc1)C(CC)C(N)=O (stereo unspecified) | 2510
9 | CC(C)C(C(N)=O)N1CCCC1=O (stereo unspecified) | 19900
10 | CCC[C@@H](C(N)=O)N1CCCC1=O | 5010
11 | CC[C@@H](C(N)=O)N1C[C@H](CSC)CC1=O | 125
12 | CCC(C(N)=O)N1CC(Cc2ccccc2)CC1=O (stereo unspecified) | 2510
13 | CCC(C(=O)N(C)O)N1CCCC1=O (stereo unspecified) | 19900
14 | CC[C@@H](C(=O)NO)N1CCCC1=O | 1990
15 | CC[C@@H](C(N)=O)N1C[C@H](C)CC1=O | 1250
16 | CC[C@@H](C(N)=O)N1C(=O)CCC1C (stereo partly specified) | 2510
17 | CC[C@@H](C(N)=O)N1CC(CC(C)(C)C)CC1=O (stereo partly specified) | 794
18 | CCC(C(=O)NN)N1CCCC1=O (stereo unspecified) | 6300
19 | CCCCCCCCN(C(=O)CC)C(CC)C(N)=O (stereo unspecified) | 3980
20 | CCCCCCCCN(C(=O)Cc1ccc(Cl)cc1)C(CC)C(N)=O (stereo unspecified) | 1990
21 | CC[C@@H](C(N)=O)N1CCC(C)C1=O (stereo partly specified) | 19900

Row | SMILES | IC50 [nM]
22 | CC[C@@H](C(N)=O)N1C[C@H](CBr)CC1=O | 251
23 | CC[C@@H](C(=N)N)N1CCCC1=O | 12500
24 | NC(=O)CN1CCCC1=O [2-(2-oxopyrrolidin-1-yl)acetamide] | 39800
25 | CCC[C@H]1CC(=O)N([C@@H](CC)C(N)=O)C1 | 251
26 | CCC(C(N)=O)N1CC(COC)CC1=O (stereo unspecified) | 1580
27 | CCCCCN(C(=O)CC)C(CC)C(N)=O (stereo unspecified) | 1990
28 | C[C@@H](C(N)=O)N1CCCC1=O | 3160
29 | CC[C@@H](C(N)=O)N1CC(NC(=O)OC)CC1=O (stereo partly specified) | 1580
30 | CC[C@@H](C(N)=O)N1C[C@H](CF)CC1=O | 1250
31 | CC[C@H](C(N)=O)N1CCCC1=O [Levitiracetam] | < 999000
32 | CC[C@@H](C(N)=O)N1CC(CC2CC2)CC1=O (stereo partly specified) | 125
33 | CC[C@@H](C(N)=O)N(C)C(C)=O | 15800
34 | CCCCCC1CC(=O)N(C(CC)C(N)=O)C1 (stereo unspecified) | 1250
35 | CCC1CC(=O)N([C@@H](CC)C(N)=O)C1 (stereo partly specified) | 1250
36 | CC[C@@H](C(N)=O)N1C[C@H](CI)CC1=O | 158
37 | CC[C@@H](C(N)=O)N1C[C@H](CN=[N+]=[N-])CC1=O | 79.4
38 | CCCCN(C(=O)CC)[C@@H](CC)C(N)=O | 9990
39 | CCCCC1CC(=O)N(C(CC)C(N)=O)C1 (stereo unspecified) | 398
40 | CCCC1(C)CC(=O)N([C@@H](CC)C(N)=O)C1 (stereo partly specified) | 398
41 | CC[C@@H](C(N)=O)N1CCCC1=O [UCB-22059] | 794
